Experimental data from ChEMBL document CHEMBL1141516, “2-Aminotetralones: novel inhibitors of MurA and MurZ” (Bioorg Med Chem Lett, 2008).
≈ marks a conversion by molar mass, not a printed value. Calls of active or inactive are those of the source. No cut-off for these calls is given here.

Columns and labels:
[1] = Inhibition of Escherichia coli MurA
Method in brief: (§1)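 Poly(His)-tagged MurA from E. coli BL21 Star (DE3) (0.1 mM IPTG, 18 °C, 24 h), purified by Co2+ affinity and gel filtration. At 25 °C, a 2-fold inhibitor series went to 33.3 µg/mL enzyme preincubated 10 min in 50 mM Tris-HCl pH 7.8 with UDP-GlcNAc. PEP started a 30 min reaction. Phosphate was read by malachite green-molybdate at A660 against standards. Means of four experiments ± SD.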

[2] = Inhibition of Staphylococcus aureus MurA; method in brief: as §1
[3] = Inhibition of Staphylococcus aureus MurZ
Method in brief: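 Poly(His)-tagged MurZ was expressed in E. coli BL21 Star (DE3) by autoinduction and purified by Co2+ affinity and gel filtration. At 25 °C, a 2-fold inhibitor series was added to enzyme preincubated 10 min in 50 mM Tris-HCl pH 7.8 with UDP-GlcNAc. PEP started a 30 min reaction. Released phosphate was read by malachite green-molybdate at A660 against phosphate standards. Means of three experiments ± SD.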

[4] = Antibacterial activity against Escherichia coli JM109; format: functional
[5] = Antibacterial activity against Staphylococcus aureus SH1000; format: functional
[6] = Inhibition of MDH
[7] = Inhibition of chymotrypsin
[8] = system: UDP-N-acetylglucosamine 1-carboxyvinyltransferase (Escherichia coli K-12), P0A749 [C115D]; test: Inhibition of Escherichia coli MurA C115D mutant
Method in brief: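 Purified E. coli MurA C115D mutant protein was tested with inhibitor at up to 120 µM.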

Chain of UDP-N-acetylglucosamine 1-carboxyvinyltransferase (Escherichia coli K-12), P0A749 [C115D] (P0A749 whole entry C115D): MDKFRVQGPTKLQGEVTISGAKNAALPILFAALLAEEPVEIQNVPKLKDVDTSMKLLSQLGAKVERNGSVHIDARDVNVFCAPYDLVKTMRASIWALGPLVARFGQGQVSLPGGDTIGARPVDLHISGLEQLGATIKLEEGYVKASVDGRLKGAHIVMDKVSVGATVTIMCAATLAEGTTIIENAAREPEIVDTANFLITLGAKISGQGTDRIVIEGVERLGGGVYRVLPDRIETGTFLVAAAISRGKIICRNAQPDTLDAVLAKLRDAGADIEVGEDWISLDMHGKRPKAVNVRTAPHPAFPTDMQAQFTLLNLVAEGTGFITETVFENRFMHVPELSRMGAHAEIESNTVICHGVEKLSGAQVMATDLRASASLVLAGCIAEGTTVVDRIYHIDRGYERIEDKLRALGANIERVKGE

Row | Structure (SMILES) | IC50 [1] [µM] | IC50 [2] [µM] | IC50 [3] [µM] | MIC [4] [µg/mL] | MIC [5] [µg/mL] | Activity [6] | Activity [7] | Activity [8]
1 | Cl.Cl.OCCN1CCN(C2CCc3ccccc3C2)CC1 (stereo not given) | > 120 | > 120 | > 120 | > 256 | > 256 | – | – | –
2 | O=C1c2ccccc2CCC1C1CCCCC1 (stereo not given) | > 120 | > 120 | > 120 | > 256 | > 256 | – | – | –
3 | COc1cc2c(cc1OC)C(=O)C(N1CCN(Cc3ccccc3)CC1)CC2 (stereo not given) | 22.6 | 29 | 28.9 | > 256 | 64 (≈ 168 µM) | inactive | inactive | –
4 | Cl.Cl.OCCN1CCN([C@@H]2CCc3ccccc3[C@H]2O)CC1 | > 120 | > 120 | > 120 | > 256 | > 256 | – | – | –

Second part, the compound after the results:

Row | IC50 [1] [µM] | IC50 [2] [µM] | IC50 [3] [µM] | MIC [4] [µg/mL] | MIC [5] [µg/mL] | Activity [6] | Activity [7] | Activity [8] | Structure (SMILES)
5 | 22.5 | 12.5 | 16.1 | 128 | 8 | inactive | inactive | – | Cl.Cl.O=C1c2ccccc2CCC1N1CCN(CCO)CC1 (stereo not given)
6 | 3.13 | 17.4 | 18.8 | 256 | 128 | inactive | inactive | inactive | COc1cc2c(cc1OC)C(=O)C(N1CCN(CCO)CC1)CC2.Cl.Cl (stereo not given)
7 | 0.46 | 1.36 | 1.37 | 8 (≈ 57.9 µM) | 16 (≈ 116 µM) | – | – | – | C[C@@H]1O[C@@H]1P(=O)(O)O [FOSFOMYCIN]
8 | 8.53 | 12 | 22.9 | 128 | 64 | inactive | inactive | inactive | CN1CCN(C2CCc3ccccc3C2=O)CC1.Cl.Cl (stereo not given)
